Source: ChEMBL document CHEMBL3856258, “Phosphonate-based irreversible inhibitors of human γ-glutamyl transpeptidase (GGT). GGsTop is a non-toxic and highly selective inhibitor with critical electrostatic interaction with an active-site residue Lys562 for enhanced inhibitory activity” (Bioorg Med Chem, 2016)
The source made the active and inactive calls. The calls are words filed in the database; no cut-off is given here.

Tests used:
Salmonella typhimurium [1] = experiment: Genotoxicity in Salmonella typhimurium TA1535 assessed as number of revertant colonies per plate at 20.6 ug/plate after 20 mins in absence of S9 fraction by Ames test (reference value: 15); type: toxicity, organism-based; conditions: salmonella enterica subsp. enterica serovar typhimurium
Salmonella typhimurium [2] = experiment: Genotoxicity in Salmonella typhimurium TA1535 assessed as number of revertant colonies per plate at 5000 ug/plate after 20 mins in absence of S9 fraction by Ames test (reference value: 15); type: toxicity, organism-based; conditions: salmonella enterica subsp. enterica serovar typhimurium
Escherichia coli [3] = experiment: Genotoxicity in Escherichia coli WP2uvrA assessed as number of revertant colonies per plate at 556 ug/plate after 20 mins in absence of S9 fraction by Ames test (reference value: 24); type: toxicity; conditions: s9, 20 min
Salmonella typhimurium [4] = experiment: Genotoxicity in Salmonella typhimurium TA98 assessed as number of revertant colonies per plate at 185 ug/plate after 20 mins in absence of S9 fraction by Ames test (reference value: 21); type: toxicity, organism-based; conditions: salmonella enterica subsp. enterica serovar typhimurium
Salmonella typhimurium [5] = experiment: Genotoxicity in Salmonella typhimurium TA98 assessed as number of revertant colonies per plate at 1667 ug/plate after 20 mins in absence of S9 fraction by Ames test (reference value: 21); type: toxicity, organism-based; conditions: salmonella enterica subsp. enterica serovar typhimurium
Salmonella typhimurium [6] = experiment: Genotoxicity in Salmonella typhimurium TA1537 assessed as number of revertant colonies per plate at 185 ug/plate after 20 mins in absence of S9 fraction by Ames test (reference value: 9); type: toxicity, organism-based; conditions: salmonella enterica subsp. enterica serovar typhimurium
Salmonella typhimurium [7] = experiment: Genotoxicity in Salmonella typhimurium TA1537 assessed as number of revertant colonies per plate at 5000 ug/plate after 20 mins in absence of S9 fraction by Ames test (reference value: 9); type: toxicity, organism-based; conditions: salmonella enterica subsp. enterica serovar typhimurium
Salmonella typhimurium [8] = experiment: Genotoxicity in Salmonella typhimurium TA100 assessed as number of revertant colonies per plate at 61.7 ug/plate after 20 mins in presence of S9 fraction by Ames test (reference value: 142); type: toxicity, organism-based; conditions: salmonella enterica subsp. enterica serovar typhimurium
Salmonella typhimurium [9] = experiment: Genotoxicity in Salmonella typhimurium TA100 assessed as number of revertant colonies per plate at 185 ug/plate after 20 mins in presence of S9 fraction by Ames test (reference value: 142); type: toxicity, organism-based; conditions: salmonella enterica subsp. enterica serovar typhimurium
Escherichia coli [10] = experiment: Genotoxicity in Escherichia coli WP2uvrA assessed as number of revertant colonies per plate at 20.6 ug/plate after 20 mins in presence of S9 fraction by Ames test (reference value: 26); type: toxicity; conditions: s9, 20 min
[11] = Cytotoxicity against CHL cells assessed as growth rate at 528 ug/ml preincubated for 6 hrs followed by 18 hrs incubation in fresh medium in absence of S9 fraction by MTT assay relative to control; type: toxicity, cell-based, Cricetulus griseus; conditions: chinese hamster, read-out: Activity
[12] = Cytotoxicity against CHL cells assessed as growth rate at 3300 ug/ml preincubated for 6 hrs followed by 18 hrs incubation in fresh medium in absence of S9 fraction by MTT assay relative to control; type: toxicity, cell-based, Cricetulus griseus; conditions: chinese hamster, read-out: Activity
[13] = Cytotoxicity against CHL cells assessed as growth rate at 5.41 ug/ml preincubated for 6 hrs followed by 18 hrs incubation in fresh medium in presence of S9 fraction by MTT assay relative to control; type: toxicity, cell-based, Cricetulus griseus; conditions: chinese hamster, read-out: Activity
[14] = Cytotoxicity against CHL cells assessed as growth rate at 84.5 ug/ml preincubated for 6 hrs followed by 18 hrs incubation in fresh medium in presence of S9 fraction by MTT assay relative to control; type: toxicity, cell-based, Cricetulus griseus; conditions: chinese hamster, read-out: Activity
[15] = Cytotoxicity against CHL cells assessed as growth rate at 211 ug/ml preincubated for 6 hrs followed by 18 hrs incubation in fresh medium in presence of S9 fraction by MTT assay relative to control; type: toxicity, cell-based, Cricetulus griseus; conditions: chinese hamster, read-out: Activity
[16] = Cytotoxicity against CHL cells assessed as structural aberrations at 825 ug/ml preincubated for 6 hrs followed by 18 hrs incubation in fresh medium in absence of S9 fraction by Giemsa-staining-based microscopic analysis; type: toxicity, cell-based, Cricetulus griseus; conditions: chinese hamster
[17] = Cytotoxicity against CHL cells assessed as chromatid gap at 3300 ug/ml preincubated for 6 hrs followed by 18 hrs incubation in fresh medium in absence of S9 fraction by Giemsa-staining-based microscopic analysis; type: toxicity, cell-based, Cricetulus griseus; conditions: chinese hamster
[18] = Cytotoxicity against CHL cells assessed as structural aberrations at 1650 ug/ml preincubated for 6 hrs followed by 18 hrs incubation in fresh medium in presence of S9 fraction by Giemsa-staining-based microscopic analysis; type: toxicity, cell-based, Cricetulus griseus; conditions: chinese hamster
[19] = Cytotoxicity against CHL cells assessed as chromatid gap at 1650 ug/ml preincubated for 6 hrs followed by 18 hrs incubation in fresh medium in presence of S9 fraction by Giemsa-staining-based microscopic analysis; type: toxicity, cell-based, Cricetulus griseus; conditions: chinese hamster
[20] = Cytotoxicity against CHL cells assessed as structural aberrations at 3300 ug/ml after 24 hrs by Giemsa-staining-based microscopic analysis; type: toxicity, cell-based, Cricetulus griseus; conditions: chinese hamster
[21] = Cytotoxicity against CHL cells assessed as chromatid gap at 1650 ug/ml after 24 hrs by Giemsa-staining-based microscopic analysis; type: toxicity, cell-based, Cricetulus griseus; conditions: chinese hamster
[22] = Cytotoxicity against CHL cells assessed as chromatid gap at 3300 ug/ml after 24 hrs by Giemsa-staining-based microscopic analysis; type: toxicity, cell-based, Cricetulus griseus; conditions: chinese hamster
[23] = Cytotoxicity against human CCD-1059SK cells assessed as reduction in cell viability up to 1 mM after 24 hrs by neutral red method; type: toxicity, cell-based
Procedure, shortened: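 CCD-1059SK skin fibroblasts, passages 10–20, grown in DMEM with 10% FBS at 37 °C under 5% CO2. Pre-incubated 24 h after plating, then exposed 24 h to 0, 10, 100 or 1000 µM, diluted into medium from distilled water. Viability read by Neutral Red assay.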

[24] = Cytotoxicity against human CCD-1059SK cells assessed as morphological change up to 1 mM after 24 hrs by inverted microscopic analysis; type: toxicity, cell-based
Procedure, shortened: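 Human skin fibroblasts (CCD-1059SK), passages 10–20, grown in DMEM with 10% FBS and antibiotics at 37 °C under 5% CO2. Plated at 3 × 10^4 cells/mL on chamber slides and pre-incubated 24 h. Then exposed 24 h to 0, 5, 10, 20, 50 or 1000 µM in DMEM (from aqueous solution); water-only control. Morphology checked by inverted microscopy.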

Rattus norvegicus = species on record: Rattus norvegicus; experiment: Cytotoxicity against Wistar rat […] assessed as morphological change up to 1 mM after 24 hrs by inverted microscopic analysis; type: toxicity
Procedure, shortened: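 Hepatic stellate cells isolated from male Wistar rats (300–350 g), identified by star-like shape and vitamin A autofluorescence, purity >95%. Plated at 5 × 10^5 cells/ml in DMEM with 10% FBS for 2 days, then kept serum-free 24 h at 37 °C. Exposed 24 h to 0, 10, 100 or 1000 µM in DMEM. Morphology checked by inverted microscopy.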

[25] = Hydrolytic stability of compound in D2O at pH 1 to 2 by 31P NMR spectroscopy; type: physicochemical; conditions: buffer
[26] = Cytotoxicity against CHL cells assessed as number of cells with numerical aberrations at 3300 ug/ml preincubated for 6 hrs followed by 18 hrs incubation in fresh medium in absence of S9 fraction by Giemsa-staining-based microscopic analysis relative to control; type: toxicity, cell-based, Cricetulus griseus; conditions: chinese hamster
[27] = Cytotoxicity against CHL cells assessed as number of cells with numerical aberrations at 825 ug/ml preincubated for 6 hrs followed by 18 hrs incubation in fresh medium in presence of S9 fraction by Giemsa-staining-based microscopic analysis relative to control; type: toxicity, cell-based, Cricetulus griseus; conditions: chinese hamster
[28] = system: Gamma-glutamyltranspeptidase 1 (Homo sapiens); experiment: Inhibition of human wild-type N-terminal truncated GGT expressed in baculovirus infected High Five cells at 1 mM using gamma-Glu-PNA as substrate after 1 min by spectrophotometric method; conditions: BTI-TN-5B1-4

COP(=O)(CCC(N)C(=O)O)Oc1cccc(CC(=O)O)c1 (centres undefined)
Activity (Salmonella typhimurium [1]): 15
Activity (Salmonella typhimurium [2]): 13
Activity (Escherichia coli [3]): 25
Activity (Salmonella typhimurium [4]): 24
Activity (Salmonella typhimurium [5]): 23
Activity (Salmonella typhimurium [6]): 12
Activity (Salmonella typhimurium [7]): 9
Activity (Salmonella typhimurium [8]): 133
Activity (Salmonella typhimurium [9]): 147
Activity (Escherichia coli [10]): 30
viability at 18 h, 528 ug/ml [11]: 101%
viability at 18 h, 3300 ug/ml [12]: 97.1%
viability at 18 h, 5.41 ug/ml [13]: 102%
viability at 18 h, 84.5 ug/ml [14]: 100%
viability at 18 h, 211 ug/ml [15]: 98.8%
Activity [16]: 3%
Activity [17]: 0%
Activity [18]: 1%
Activity [19]: 1%
Activity [20]: 1%
Activity [21]: 1%
Activity [22]: 0%
Activity [23]: Non-Toxic
Activity [24]: Non-Toxic
Activity (Rattus norvegicus): Non-Toxic
Stability [25]: Stable
Activity [26]: 0%
Activity [27]: 1%
inhibition [28]: Active
